According to ChEMBL document CHEMBL5303300, “EUbOPEN Chemogenomics Library - Multiplex” (2023):
Several values for one entry are separate records, joined by “and”; a condition that tells them apart may be missing. Identical values can stand only once.

How the values were obtained:
[1] = system: HEK-293T; test: Multiplex assay against HEK293T; assay type: toxicity, cell-based; conditions: human, number of replicates 2
Summary of the method: (§1)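 Live cells were stained at seeding with Hoechst33342, BioTracker Green Microtubule Cytoskeleton Dye, MitoTracker Red and Annexin V Alexa Fluor 680. Following compound addition, they were imaged on a CQ1 microscope at 37°C and 5% CO2 and gated by CellPathfinder machine learning into Hoechst high-intensity objects or normal cells, with normal cells split into healthy, pyknosed or fragmented nuclei and pyknosed cells into mitotic or apoptotic. Tubulin, mitochondrial-mass and membrane-permeability phenotypes are per cents of healthy-nucleus cells.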

[2] = system: U2OS; test: Multiplex assay against U2OS; assay type: toxicity, cell-based; conditions: human, number of replicates 2; summary of the method: as §1
[3] = 12 h, 1 µM, compound concentration 1 uM
[4] = 12 h, 10 µM, compound concentration 10 uM
[5] = 24 h, 1 µM, compound concentration 1 uM
[6] = 24 h, 10 µM, compound concentration 10 uM
[7] = 48 h, 1 µM, compound concentration 1 uM
[8] = 48 h, 10 µM, compound concentration 10 uM

CC(C)c1cc(-c2ccc(F)c3ccccc23)nc(N)n1
Population Apoptotic (%) [1, 3]: 45% and 56%
Population Fragmented Nuclei (%) [1, 3]: 3%
Population Healthy Nuclei (%) [1, 3]: 88% and 87%
Population Hoechst High Intensity Objects (%) [1, 3]: 5%
Population Membrane Permeable-Phenotype (%) [1, 3]: 2%
Population Mitochondria Different-Phenotype (%) [1, 3]: 15%
Population Mitotic Cells (%) [1, 3]: 54% and 43%
Population Normal (%) [1, 3]: 94%
Population Pyknosed Nuclei (%) [1, 3]: 8% and 9%
Population Tubulin-Different-Phenotype (%) [1, 3]: 54% and 59%
Total Cell Count [1, 3]: 775 and 598
Population Apoptotic (%) [1, 4]: 62%
Population Fragmented Nuclei (%) [1, 4]: 3% and 4%
Population Healthy Nuclei (%) [1, 4]: 78% and 80%
Population Hoechst High Intensity Objects (%) [1, 4]: 7%
Population Membrane Permeable-Phenotype (%) [1, 4]: 1% and 0%
Population Mitochondria Different-Phenotype (%) [1, 4]: 25% and 20%
Population Mitotic Cells (%) [1, 4]: 37%
Population Normal (%) [1, 4]: 92%
Population Pyknosed Nuclei (%) [1, 4]: 18% and 15%
Population Tubulin-Different-Phenotype (%) [1, 4]: 66% and 60%
Total Cell Count [1, 4]: 434 and 448
Population Apoptotic (%) [1, 5]: 49% and 36%
Population Fragmented Nuclei (%) [1, 5]: 6% and 4%
Population Healthy Nuclei (%) [1, 5]: 88%
Population Hoechst High Intensity Objects (%) [1, 5]: 7% and 9%
Population Membrane Permeable-Phenotype (%) [1, 5]: 2% and 3%
Population Mitochondria Different-Phenotype (%) [1, 5]: 4% and 5%
Population Mitotic Cells (%) [1, 5]: 50% and 63%
Population Normal (%) [1, 5]: 92% and 90%
Population Pyknosed Nuclei (%) [1, 5]: 5% and 6%
Population Tubulin-Different-Phenotype (%) [1, 5]: 34% and 35%
Total Cell Count [1, 5]: 1247 and 898
Population Apoptotic (%) [1, 6]: 41% and 43%
Population Fragmented Nuclei (%) [1, 6]: 7% and 6%
Population Healthy Nuclei (%) [1, 6]: 84% and 82%
Population Hoechst High Intensity Objects (%) [1, 6]: 7% and 6%
Population Membrane Permeable-Phenotype (%) [1, 6]: 2% and 1%
Population Mitochondria Different-Phenotype (%) [1, 6]: 14% and 12%
Population Mitotic Cells (%) [1, 6]: 58% and 56%
Population Normal (%) [1, 6]: 92% and 93%
Population Pyknosed Nuclei (%) [1, 6]: 8% and 10%
Population Tubulin-Different-Phenotype (%) [1, 6]: 46% and 42%
Total Cell Count [1, 6]: 675 and 625
Population Apoptotic (%) [1, 7]: 10% and 18%
Population Fragmented Nuclei (%) [1, 7]: 16% and 10%
Population Healthy Nuclei (%) [1, 7]: 81% and 85%
Population Hoechst High Intensity Objects (%) [1, 7]: 9% and 10%
Population Membrane Permeable-Phenotype (%) [1, 7]: 5%
Population Mitochondria Different-Phenotype (%) [1, 7]: 0% and 1%
Population Mitotic Cells (%) [1, 7]: 90% and 81%
Population Normal (%) [1, 7]: 90% and 89%
Population Pyknosed Nuclei (%) [1, 7]: 2% and 4%
Population Tubulin-Different-Phenotype (%) [1, 7]: 17% and 23%
Total Cell Count [1, 7]: 3182 and 1908
Population Apoptotic (%) [1, 8]: 20% and 37%
Population Fragmented Nuclei (%) [1, 8]: 14% and 10%
Population Healthy Nuclei (%) [1, 8]: 81% and 86%
Population Hoechst High Intensity Objects (%) [1, 8]: 8% and 7%
Population Membrane Permeable-Phenotype (%) [1, 8]: 6% and 2%
Population Mitochondria Different-Phenotype (%) [1, 8]: 2% and 3%
Population Mitotic Cells (%) [1, 8]: 80% and 62%
Population Normal (%) [1, 8]: 91% and 92%
Population Pyknosed Nuclei (%) [1, 8]: 3% and 2%
Population Tubulin-Different-Phenotype (%) [1, 8]: 26% and 24%
Total Cell Count [1, 8]: 1507 and 1327
Population Apoptotic (%) [2, 3]: 35% and 50%
Population Fragmented Nuclei (%) [2, 3]: 2% and 12%
Population Healthy Nuclei (%) [2, 3]: 88% and 81%
Population Hoechst High Intensity Objects (%) [2, 3]: 0%
Population Membrane Permeable-Phenotype (%) [2, 3]: 1% and 7%
Population Mitochondria Different-Phenotype (%) [2, 3]: 0%
Population Mitotic Cells (%) [2, 3]: 65% and 50%
Population Normal (%) [2, 3]: 100%
Population Pyknosed Nuclei (%) [2, 3]: 8% and 6%
Population Tubulin-Different-Phenotype (%) [2, 3]: 88% and 44%
Population Apoptotic (%) [2, 4]: 66% and 52%
Population Healthy Nuclei (%) [2, 4]: 52% and 84%
Population Hoechst High Intensity Objects (%) [2, 4]: 0%
Population Mitotic Cells (%) [2, 4]: 33% and 48%
Population Normal (%) [2, 4]: 100%
Population Pyknosed Nuclei (%) [2, 4]: 15% and 10%
Population Tubulin-Different-Phenotype (%) [2, 4]: 80% and 71%
Population Fragmented Nuclei (%) [2, 5]: 3% and 8%
Population Healthy Nuclei (%) [2, 5]: 86% and 82%
Population Hoechst High Intensity Objects (%) [2, 5]: 0%
Population Membrane Permeable-Phenotype (%) [2, 5]: 0% and 7%
Population Mitochondria Different-Phenotype (%) [2, 5]: 0%
Population Mitotic Cells (%) [2, 5]: 47% and 100%
Population Normal (%) [2, 5]: 100%
